Laboratory results as given in ChEMBL document CHEMBL1152556, “Omega-conotoxin GVIA mimetics based on an anthranilamide core: effect of variation in ammonium side chain lengths and incorporation of fluorine” (Bioorg Med Chem, 2009).
pEC50: −log10 of the molar value.

Target: Voltage-dependent N-type calcium channel subunit alpha-1B (Rattus norvegicus, UniProt Q02294)
Assay: Displacement of [125I]GVIA from Cav2.2 channel in rat brain by scintillation counting
Type: tissue-based
Settings: for pEC50: read-out: EC50; call rule not given here
Procedure, shortened: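 Radioligand displacement run in triplicate at room temperature on crude rat brain membrane (8 lg per well, added last) with 125I-GVIA tracer. Buffer: 20 mM HEPES, 75 mM NaCl, 0.2 mM EDTA, 0.2 mM EGTA, leupeptin, aprotinin, 0.1% BSA, pH 7.4. Shaken 1 h, then filtered on PEI-soaked glass fibre and washed with HEPES/125 mM NaCl, pH 7.4. Filter-bound counts read.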

Chain of Voltage-dependent N-type calcium channel subunit alpha-1B (Q02294 whole entry): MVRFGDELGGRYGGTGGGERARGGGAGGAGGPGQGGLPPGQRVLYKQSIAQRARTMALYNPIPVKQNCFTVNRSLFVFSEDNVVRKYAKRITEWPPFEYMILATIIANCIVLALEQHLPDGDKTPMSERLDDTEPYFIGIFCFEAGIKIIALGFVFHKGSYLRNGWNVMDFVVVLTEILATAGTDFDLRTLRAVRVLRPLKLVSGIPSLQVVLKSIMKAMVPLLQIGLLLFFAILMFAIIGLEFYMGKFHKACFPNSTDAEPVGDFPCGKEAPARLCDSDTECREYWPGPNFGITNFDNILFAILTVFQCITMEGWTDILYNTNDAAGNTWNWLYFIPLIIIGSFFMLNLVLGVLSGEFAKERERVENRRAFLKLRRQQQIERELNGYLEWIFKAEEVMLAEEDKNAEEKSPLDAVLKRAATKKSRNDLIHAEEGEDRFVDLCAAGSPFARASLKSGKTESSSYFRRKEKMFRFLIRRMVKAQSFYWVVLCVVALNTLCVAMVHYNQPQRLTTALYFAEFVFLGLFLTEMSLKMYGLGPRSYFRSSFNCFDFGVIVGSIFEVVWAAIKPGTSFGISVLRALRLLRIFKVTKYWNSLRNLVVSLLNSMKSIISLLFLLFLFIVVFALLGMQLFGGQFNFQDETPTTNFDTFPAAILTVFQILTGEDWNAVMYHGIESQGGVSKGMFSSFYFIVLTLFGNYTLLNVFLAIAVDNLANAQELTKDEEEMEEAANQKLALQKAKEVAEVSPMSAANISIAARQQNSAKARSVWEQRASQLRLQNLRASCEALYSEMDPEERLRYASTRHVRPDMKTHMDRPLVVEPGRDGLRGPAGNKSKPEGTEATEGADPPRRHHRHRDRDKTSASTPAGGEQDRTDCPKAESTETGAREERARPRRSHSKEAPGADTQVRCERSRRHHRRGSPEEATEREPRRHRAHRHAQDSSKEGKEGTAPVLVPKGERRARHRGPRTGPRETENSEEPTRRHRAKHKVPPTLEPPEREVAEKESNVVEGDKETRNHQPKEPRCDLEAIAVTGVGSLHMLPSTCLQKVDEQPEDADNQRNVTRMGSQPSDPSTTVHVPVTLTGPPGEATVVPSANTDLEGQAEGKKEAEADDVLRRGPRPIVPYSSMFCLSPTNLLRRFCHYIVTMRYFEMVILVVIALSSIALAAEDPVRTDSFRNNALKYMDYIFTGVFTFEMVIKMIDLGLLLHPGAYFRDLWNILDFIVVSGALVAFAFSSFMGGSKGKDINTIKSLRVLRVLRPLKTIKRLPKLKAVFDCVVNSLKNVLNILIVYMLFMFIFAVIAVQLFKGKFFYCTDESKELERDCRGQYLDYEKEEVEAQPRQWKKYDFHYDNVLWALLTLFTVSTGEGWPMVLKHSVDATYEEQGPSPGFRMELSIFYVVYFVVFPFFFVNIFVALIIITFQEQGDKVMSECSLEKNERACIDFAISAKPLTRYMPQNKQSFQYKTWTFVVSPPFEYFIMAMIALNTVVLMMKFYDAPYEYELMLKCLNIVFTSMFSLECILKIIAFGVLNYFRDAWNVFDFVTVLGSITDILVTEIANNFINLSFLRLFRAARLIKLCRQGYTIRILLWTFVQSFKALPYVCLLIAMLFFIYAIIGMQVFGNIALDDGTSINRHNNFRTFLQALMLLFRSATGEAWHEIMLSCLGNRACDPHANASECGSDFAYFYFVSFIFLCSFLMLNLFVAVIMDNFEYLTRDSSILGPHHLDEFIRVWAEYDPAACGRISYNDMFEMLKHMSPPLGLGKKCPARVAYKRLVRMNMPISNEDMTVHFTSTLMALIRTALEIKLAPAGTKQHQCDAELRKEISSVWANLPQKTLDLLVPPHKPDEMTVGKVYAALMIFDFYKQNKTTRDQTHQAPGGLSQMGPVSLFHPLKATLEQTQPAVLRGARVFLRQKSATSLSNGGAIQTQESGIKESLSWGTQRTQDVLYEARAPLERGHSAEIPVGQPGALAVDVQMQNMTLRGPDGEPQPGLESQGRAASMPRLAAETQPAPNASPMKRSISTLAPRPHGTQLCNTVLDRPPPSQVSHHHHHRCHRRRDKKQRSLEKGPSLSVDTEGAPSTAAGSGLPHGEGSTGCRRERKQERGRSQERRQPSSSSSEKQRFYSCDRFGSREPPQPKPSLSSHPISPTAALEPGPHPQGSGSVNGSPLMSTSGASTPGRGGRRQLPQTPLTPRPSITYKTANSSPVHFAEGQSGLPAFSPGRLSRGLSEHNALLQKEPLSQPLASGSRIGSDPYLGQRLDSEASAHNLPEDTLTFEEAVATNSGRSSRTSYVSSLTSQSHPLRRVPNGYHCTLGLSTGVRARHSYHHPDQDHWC

Row | SMILES | pEC50 | EC50
1 | NC(N)=NCCCCC(=O)Nc1ccc(OCCCN=C(N)N)cc1C(=O)Nc1ccc(Oc2ccccc2)cc1 | 3.94 | 
2 | NC(N)=NCCCCCCCC(=O)Nc1ccc(OCCCCN=C(N)N)cc1C(=O)Nc1ccc(Oc2ccccc2)cc1 | 4.82 | 
3 | NCCCCCCCC(=O)Nc1ccc(OCCCCN)cc1C(=O)Nc1ccc(Oc2ccccc2)cc1 | 4.05 | 
4 | NCCCCCCCC(=O)Nc1ccc(OCCCN)cc1C(=O)Nc1ccc(Oc2ccc(F)cc2)cc1 |  | Not Active
5 | NCCCCCCCC(=O)Nc1ccc(OCCCN)cc1C(=O)Nc1ccc(Oc2ccc(O)cc2)cc1 |  | Not Active
6 | NC(N)=NCCCCCCCC(=O)Nc1ccc(OCCCN=C(N)N)cc1C(=O)Nc1ccc(Oc2ccc(O)cc2)cc1 | 4.80 | 
7 | NCCCCCC(=O)Nc1ccc(OCCCCN)cc1C(=O)Nc1ccc(Oc2ccccc2)cc1 | 4.00 | 
8 | NC(N)=NCCCCCCCC(=O)Nc1ccc(OCCCN=C(N)N)cc1C(=O)Nc1ccc(Oc2ccccc2)cc1 | 4.89 | 
9 | NCCCCCCCC(=O)Nc1ccc(OCCCN)cc1C(=O)Nc1ccc(Oc2ccccc2)cc1 | 4.14 | 
10 | NC(N)=NCCCCCC(=O)Nc1ccc(OCCCCN=C(N)N)cc1C(=O)Nc1ccc(Oc2ccccc2)cc1 | 4.77 | 
11 | NC(N)=NCCCCCCCC(=O)Nc1ccc(OCCCN=C(N)N)cc1C(=O)Nc1ccc(Oc2ccc(F)cc2)cc1 | 5.22 | 
12 | NCCCCCC(=O)Nc1ccc(OCCCN)cc1C(=O)Nc1ccc(Oc2ccccc2)cc1 | 3.97 | 
13 | NCCCCC(=O)Nc1ccc(OCCCN)cc1C(=O)Nc1ccc(Oc2ccccc2)cc1 | 4.11 | 
14 | NC(N)=NCCCCCC(=O)Nc1ccc(OCCCN=C(N)N)cc1C(=O)Nc1ccc(Oc2ccccc2)cc1 | 4.80 | 
